KCNK3 block: human KCNK3 channel inhibitors, primary screen, CHO cells, FluxOR thallium flux, B-score; 0.84% of 340,000 active; FluxOR fluorescence; stronger effect = lower value; B-score at 10 µM; Potassium channel subfamily K member 3 (Homo sapiens), O14649;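 active means B-score under library mean minus 4 SD, starting fluorescence ratio at most library mean plus 5 SD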;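 further: more negative B-score means stronger inhibition of thallium flux through KCNK3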
KCNK9 inh: KCNK9 potassium channel inhibitors, primary screen, HEK293 cells, thallium flux; B-score at 10 µM; FluxOR thallium flux fluorescence; stronger effect = lower value; AID 488922, 2010; 1.2% of 310,000 active; Potassium channel subfamily K member 9 (Homo sapiens), Q9NPC2;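 active means ratio B-score over 3 SD below the library mean, with starting fluorescence within 5 SD of its mean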;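 further: negative B-score means less thallium flux so channel inhibition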
Target sequence (Q9NPC2 whole entry, looked up): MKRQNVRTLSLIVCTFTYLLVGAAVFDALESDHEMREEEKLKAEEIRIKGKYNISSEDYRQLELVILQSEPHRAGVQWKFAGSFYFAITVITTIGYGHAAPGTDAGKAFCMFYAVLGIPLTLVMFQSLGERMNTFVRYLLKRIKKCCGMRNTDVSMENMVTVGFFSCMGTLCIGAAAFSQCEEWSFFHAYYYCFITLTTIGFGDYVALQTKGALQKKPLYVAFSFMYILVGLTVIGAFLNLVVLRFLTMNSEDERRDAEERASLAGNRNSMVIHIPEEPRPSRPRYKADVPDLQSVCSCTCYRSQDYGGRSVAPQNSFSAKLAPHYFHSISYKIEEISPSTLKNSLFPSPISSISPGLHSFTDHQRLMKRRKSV
hERG protect: hERG rescue from dofetilide block, primary screen, cell-based, CHO-hERG, FluxOR thallium flux, dofetilide IC70; AID 1511, 2009; dofetilide IC70 present; 0.51% of 310,000 active; activation (rescue from dofetilide block), less the hit threshold, % at 10 µM;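 active means activation above the mean of controls blocked by dofetilide plus 5 SD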;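 further: thallium influx through hERG after potassium depolarization seen as dye fluorescence rise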
KCC2 mod: KCC2 cotransporter modulators, thallium flux, primary screen, cell-based, HEK293 KCC2, FluoZin-2 fluorescence, MLSMR. B-score of Tl+ flux slope (higher = more flux/activation; lower = inhibition) at 10 µM. Solute carrier family 12 member 5 (Homo sapiens), Q9H2X9. KCC2 cells, thallium flux FluoZin-2 fluorescence. 2.2% of 190,000 active;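 active means thallium flux slope and its plate-corrected score both differing from the plate sample mean at a set confidence after two filtering rounds, in either direction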;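 further: slope of fluorescence scaled to starting intensity during 10 to 20 s after thallium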
KCNQ1 act: potentiators or activators of KCNQ1 channel, primary screen, cell-based, thallium flux, high-throughput; Potassium voltage-gated channel subfamily KQT member 1 (Homo sapiens), P51787; CHO-K1 KCNQ1, thallium flux FluxOR fluorescence; stronger effect = higher value; B-score at 10 µM; 0.35% of 310,000 active; AID 2648, 2010;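 active means fluorescence ratio B-score, a plate-corrected score, at least three library SD, with initial intensity B-score within 5 SD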
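Medium – assay buffer, equal DMSO in all wells · Material – CHO-K1 cell line with stable KCNQ1 potassium channel expression · Signal – kinetic FluxOR thallium fluorescence, 10-s 1-Hz baseline, 110-s post-stimulus read · Compound – single concentration per compound, DMSO matched to controls · Schedule – 37 °C overnight plating, 90-min dark dye load, 20-min compound pretreatment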
KCNQ1 block: inhibitors of human KCNQ1 channel, primary screen, cell-based, thallium flux, high-throughput | CHO-K1 KCNQ1, FluxOR thallium flux fluorescence; stronger effect = higher value | B-score at 10 µM | Potassium voltage-gated channel subfamily KQT member 1 (Homo sapiens), P51787 | 1.3% of 310,000 active | AID 2642, 2010;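 active means compounds whose thallium flux B-score, printed positive for inhibition, exceeds three library SD while starting fluorescence stays within three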;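 further: channel opened by potassium depolarization with thallium stimulus after 20 min compound exposure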
The depositor's hits bear a star; i = inactive; · = no result given. In the library only some 4.1% were active in any assay of this set; here they are far more common.

SMILES	KCNK3 block	KCNK9 inh	hERG protect	KCC2 mod	KCNQ1 act	KCNQ1 block
COc1ccc(C(=O)Nn2cnc3scc(-c4cccs4)c3c2=O)c(O)c1	-10.9*	i	-13.5	-2.19	i	i
O=C(NC(=S)Nc1ccccc1N1CCCCC1)c1ccc(F)cc1Cl	i	i	0.3	·	10*	i
CCOc1ccc(OCCSc2ccc(S(=O)(=O)N3CCN(C)CC3)cn2)cc1	i	·	·	·	·	·
O=C(C[C@H]1C/C=C\C[C@H](NC(=O)OCC2c3ccccc3-c3ccccc32)C(=O)O[C@H](c2ccccc2)CNC1=O)N[C@H](CO)Cc1ccccc1	i	·	·	·	·	·
O=C(CN1CCN(c2cccc(C(F)(F)F)c2)CC1)N(C1CC1)C1CCS(=O)(=O)C1 (stereo not given)	i	·	·	·	·	·
COc1cc(/C=C2\C(=O)ON=C2c2ccccc2)cc(Br)c1O	i	i	-31.0	·	i	7*
COc1ccc(N=C2S/C(=C\c3ccc(OC(C)C(=O)O)c(OC)c3)C(=O)N2CCc2c[nH]c3ccccc23)cc1 (stereo not given)	i	i	-14.2	-1.72	i	11*
O=C(N/N=C/c1ccc([N+](=O)[O-])o1)c1cn(-c2ccccc2)nc1-c1ccc(Cl)cc1	i	i	8.3*	-0.0937	i	i
C=CCOC(=O)C1=C[C@H](c2coc3ccccc3c2=O)C[C@H](OCCCCO)O1	i	i	-4.1	·	i	i
O=C(N/N=C/c1coc2ccccc2c1=O)c1cc(Br)c(O)c(Br)c1	i	i	-30.4	·	i	8*
CC(NC(=O)c1ccc(Br)cc1)c1ccc2c(c1)CCCC2 (stereo not given)	i	i	7.8*	0.0735	i	i
O=c1cc(-c2ccccc2Cl)oc2c(NS(=O)(=O)c3cc(Cl)cc(Cl)c3O)ccc(O)c12	i	i	-10.1	20.2*	i	i
Cc1c(C(=O)NCCSCc2ccc(Cl)cc2Cl)cccc1[N+](=O)[O-]	i	i	10.0*	0.92	i	i
NS(=O)(=O)c1ccc(NC(=O)C2COc3ccccc3O2)cc1 (stereo not given)	·	i	-6.6	·	i	i
CCOC(=O)c1ccc(CNCc2ccccc2)cc1	i	i	-7.9	1.04	i	i
COc1ccc(NC(=O)c2ccc(COCC(F)(F)C(F)F)cc2)cc1	i	i	12.6*	0.156	i	i
Oc1c(Br)cc(Br)cc1C=Nc1cccc2ncccc12	i	i	4.8*	·	13*	i
COc1ccccc1Nc1nc(-c2sc(NC(=O)c3cccc(Cl)c3)nc2C)cs1	·	i	-8.3	1.14	i	i
CN(C(=O)c1cnccn1)c1nnc(-c2cnccn2)s1	i	i	10.1*	·	i	i
Cc1nc2nc(-c3ccccc3)cn2nc1C	i	i	3.4	0.577	i	i
Cc1ccc(C(=O)OCC(=O)NCc2cccs2)c(C)c1	i	i	-11.4	-0.652	i	i
O=[N+]([O-])c1ccccc1-c1ccc(C(=S)N2CCCC2)o1	i	i	1.2	-1.4	i	i
O=C(Nc1ccccc1N1CCCC1)c1cccc(F)c1	i	i	-7.1	·	i	i
O=C(Nc1cccnc1)C1CCN(S(=O)(=O)c2ccc(Cl)cc2)CC1	i	i	-5.4	·	i	i
COc1ccc(-c2nn(-c3ccccc3)cc2C(=O)O)cc1OC	i	i	-4.2	-1.83	i	i
CCCCCCNC(=O)CNC(=S)N(Cc1cccs1)C1CCCCC1	i	i	-3.4	·	i	7*
C/C(=N\NC(=O)c1ccc2c(c1)OCO2)c1ccco1	i	i	-1.6	2.61	i	i

Bioassay records from PubChem.
